The test system of assay [1] is Rattus norvegicus. Nature of the assay: In vivo inhibition of polyol accumulation in the sciatic nerve of galactosemic rats, activity is measured as polyol contents. In kind it is functional, organism-based. The gist of the method:
(§1)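 Male Wistar rats (SIC, 4 weeks old), three per group, had free access to water and a 20% galactose diet containing the compound for 6 days. Galactose-only and standard-diet groups served as controls. Rats were bled under ether anesthesia on day 7. Sciatic nerve polyol was measured by a modified Dvornik assay. % inhibition = (galactose control − treated)/(galactose control − normal) × 100. Student's t-test was used.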

The subject of assay [2] is Rattus norvegicus. Nature of the assay: In vivo inhibition of polyol accumulation in the sciatic nerve of galactosemic rats, activity is expressed as percent inhibition of poloyl accumulation. In kind it is functional. Details: concentration or dose not given beside the values. Summed up:
as §1

Assay [3] has as its system Rattus norvegicus. Nature of the assay: Compound was evaluated in vivo for percent inhibition of polyol accumulation at a dose of 15 mg/kg per day. In kind it is functional. The gist of the method:
(§2)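 Galactosemic male Wistar rats (4 weeks old, n = 3) received the compound in a 20% galactose diet for 6 days and were killed on day 7. Sciatic nerve or lens polyol was measured by a modified Dvornik assay. Mean % inhibition = (galactose control − treated)/(galactose control − normal control) × 100.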

Assay [4] relates to Rattus norvegicus. Nature of the assay: Compound was evaluated in vivo for […] at a dose of 15 mg/kg per day. Conditions: Sciatic nerve. In kind it is functional, organism-based. Summed up:
as §1

The test system of assay [5] is Rattus norvegicus. Nature of the assay: Compound was evaluated in vivo for […] at a dose of 90 mg/kg per day. In kind it is functional, organism-based.
For assay [6], the system named is Rattus norvegicus. Kind of assay: Compound was evaluated in vivo for 50% inhibition of polyol accumulation in rat sciatic nerve at a dose of 3 mg/kg per day.
Assay [7] deals with Rattus norvegicus. Kind of assay: Compound was evaluated in vivo for percent inhibition of polyol accumulation at a dose of 3 mg/kg per day. It is filed as functional. Summed up: as §2
Assay [8] has as its system Rattus norvegicus. Kind of assay: Compound was evaluated in vivo for 50% inhibition of enzymatic activity of partially purified AR from male rabbit sciatic nerve at a dose of 90 mg/kg per day. In kind it is functional, organism-based. The gist of the method: as §1
The test system of assay [9] is Rattus norvegicus. Kind of assay: Compound was evaluated in vivo for inhibition of polyol accumulation in rat at a dose of 15 mg/kg per day.
The subject of assay [10] is Rattus norvegicus. Nature of the assay: Compound was evaluated in vivo for polyol content in lens of galactosemic rats at a dose of 3 mg/kg per day.

Where “and” joins values, the source holds several entries; their conditions need not be identical. Equal values may be shown once.

For orientation: Inhibition means the change of the read-out against control, counted positive when it falls. For the compound `Cc1ccc2c(c1)NC(=O)N(C)C21NC(=O)NC1=O` (stereo not drawn), the polyol content in the assay with Rattus norvegicus [1] is 8.4 µmol/g. This compound also registered an Inhibition with Rattus norvegicus [2] of 37.5%.
On the same counts, the results for `COc1ccc2c(c1)C1(NC(=O)NC1=O)N(C)C(=O)N2` (stereo not drawn) are 10.4 µmol/g and 13.6%.
Consider `CN1C(=O)Nc2ccc(F)cc2[C@@]12NC(=O)NC2=O`, for which the polyol content in the assay on Rattus norvegicus [1] was found to be 6.6 µmol/g. The Inhibition in the assay on Rattus norvegicus [2] worked out at 61%.
For the compound `CN1C(=O)Nc2c(Cl)cc(Cl)cc2C12NC(=O)NC2=O` (stereo not drawn), the polyol content with Rattus norvegicus [1] was found to be 5.8 µmol/g. In the assay with Rattus norvegicus [2], the Inhibition turned out to be 63.1%.
In turn, `Cc1cc2c(cc1Cl)C1(NC(=O)NC1=O)N(C)C(=O)N2` (stereo not drawn) displayed a polyol content in the assay on Rattus norvegicus [1] of 6.8 µmol/g. In addition, the Inhibition in the assay on Rattus norvegicus [2] is on record as 58%.
On the same counts, the results for `CN1C(=O)Nc2c(N)cc(Cl)cc2C12NC(=O)NC2=O` (stereo not drawn) are 7 µmol/g and 44.6%.
`CN1C(=O)Nc2c(F)cccc2C12NC(=O)NC2=O` (stereo not drawn): in the assay on Rattus norvegicus [1], the polyol content turned out to be 9.5 µmol/g. Moreover, the Inhibition in the assay on Rattus norvegicus [2] is 29.9%.
On the same counts, the results for `CN1C(=O)Nc2cc(N3CCOCC3)c([N+](=O)[O-])cc2C12NC(=O)NC2=O` (stereo not drawn) are 10.4 µmol/g and 10.3%.
`Cc1ccc2c(c1)C1(NC(=O)NC1=O)N(C)C(=O)N2` (stereo not drawn) showed a polyol content with Rattus norvegicus [1] of 9 µmol/g. Moreover, the Inhibition with Rattus norvegicus [2] is given as 30.9%.
On the same counts, the results for `CN1C(=O)Nc2ccccc2[C@@]12NC(=O)NC2=O` are 8.4 µmol/g and 39%.
`CN1C(=O)Nc2cc(Cl)c([N+](=O)[O-])cc2C12NC(=O)NC2=O` (stereo not drawn): in the assay with Rattus norvegicus [1], the polyol content is 10.6 µmol/g. Moreover, the Inhibition in the assay on Rattus norvegicus [2] was determined as 7.7%.
On the same counts, the results for `CN1C(=O)Nc2cc([N+](=O)[O-])ccc2C12NC(=O)NC2=O` (stereo not drawn) are 10.3 µmol/g and 11.5%.
On the same counts, the results for `CN1C(=O)Nc2ccc([N+](=O)[O-])cc2C12NC(=O)NC2=O` (stereo not drawn) are 12.1 µmol/g and 15.5%.
In the assay on Rattus norvegicus [1], `Cc1cccc2c1C1(NC(=O)NC1=O)N(C)C(=O)N2` (stereo not drawn) yielded a polyol content of 9.2 µmol/g. The same compound yielded an Inhibition in the assay with Rattus norvegicus [2] of 27.5%.
Consider `CN1C(=O)Nc2ccc([N+](=O)[O-])c(Cl)c2C12NC(=O)NC2=O` (stereo not drawn), for which, in the assay with Rattus norvegicus [1], the polyol content amounted to 11.5 µmol/g. This compound also came in with an Inhibition in the assay on Rattus norvegicus [2] of 0%.
Turning to `CN1C(=O)Nc2ccc(F)cc2[C@]12NC(=O)NC2=O`, in the assay on Rattus norvegicus [1], the polyol content was 12.1 µmol/g. The same compound yielded an Inhibition with Rattus norvegicus [2] of 15.5%.
In the same order, the values of `CC(C)CN1C(=O)N(C)C2(NC(=O)NC2=O)c2ccccc21` (stereo not drawn) are 8.1 µmol/g and 27.7%.
`COc1c(Cl)cc2c(c1Cl)NC(=O)N(C)C21NC(=O)NC1=O` (stereo not drawn) had a polyol content in the assay with Rattus norvegicus [1] of 8.4 µmol/g. In the assay with Rattus norvegicus [2], this compound gave an Inhibition of 37.5%.
With `CN1C(=O)Nc2ccc(Br)cc2C12NC(=O)NC2=O` (stereo not drawn), the polyol content in the assay with Rattus norvegicus [1] worked out at 5.6 µmol/g. Moreover, in the assay with Rattus norvegicus [2], the Inhibition stood at 74.7%.
In the same order, the values of `CN1C(=O)Nc2ccc(Cl)cc2[C@]12NC(=O)NC2=O` are 10.7 µmol/g and 26.3%.
In the same order, the values of `CN1C(=O)Nc2cc(Cl)c(Cl)cc2C12NC(=O)NC2=O` (stereo not drawn) are 7.5 µmol/g and 52.9%.
For the compound `NN1C(=O)Nc2ccccc2C12NC(=O)NC2=O` (stereo not drawn), the polyol content with Rattus norvegicus [1] is 11.3 µmol/g. For the same compound, in the assay on Rattus norvegicus [2], the Inhibition came to 12.2%.
As to `CCOC(=O)c1ccc2c(c1)C1(NC(=O)NC1=O)N(C)C(=O)N2` (stereo not drawn), the polyol content in the assay with Rattus norvegicus [1] was determined as 11.1 µmol/g. Also, in the assay on Rattus norvegicus [2], the Inhibition is 22.2%.
The compound `CN1C(=O)Nc2c([N+](=O)[O-])cc(Cl)cc2C12NC(=O)NC2=O` (stereo not drawn) displayed a polyol content in the assay with Rattus norvegicus [1] of 8 µmol/g. Besides, the Inhibition in the assay on Rattus norvegicus [2] is listed as 29.2%.
As for `CN1C(=O)Nc2cc3c(cc2C12NC(=O)NC2=O)OCO3` (stereo not drawn), the polyol content in the assay on Rattus norvegicus [1] stood at 9.2 µmol/g. In the assay on Rattus norvegicus [2], this compound had an Inhibition of 28.4%.
In the assay on Rattus norvegicus [1], `O=C1NC(=O)C2(N1)NC(=O)Nc1ccccc12` (stereo not drawn) returned a polyol content of 10.7 µmol/g. Further, in the assay on Rattus norvegicus [2], the Inhibition was 15.1%.
In the assay with Rattus norvegicus [1], `CCN1C(=O)Nc2ccccc2C12NC(=O)NC2=O` (stereo not drawn) displayed a polyol content of 9.6 µmol/g. For the same compound, in the assay with Rattus norvegicus [2], the Inhibition is recorded as 19.5%.
The compound `COc1ccc2c(c1)NC(=O)N(C)C21NC(=O)NC1=O` (stereo not drawn) yielded a polyol content with Rattus norvegicus [1] of 9.8 µmol/g. In the assay on Rattus norvegicus [2], this compound returned an Inhibition of 21%.
In the assay on Rattus norvegicus [1], `CN1C(=O)Nc2ccc(OC(=O)/C=C/c3ccccc3)cc2C12NC(=O)NC2=O` (stereo not drawn) had a polyol content of 10.4 µmol/g. Besides, the Inhibition in the assay on Rattus norvegicus [2] is listed as 29.3%.
On to `CN1C(=O)Nc2ccc(OC(=O)c3ccccc3)cc2C12NC(=O)NC2=O` (stereo not drawn), for which the polyol content in the assay with Rattus norvegicus [1] is 10.5 µmol/g. In the assay with Rattus norvegicus [2], the Inhibition is 12.3%.
Consider `COc1cc2c(cc1Cl)C1(NC(=O)NC1=O)N(C)C(=O)N2` (stereo not drawn), for which the polyol content with Rattus norvegicus [1] was 8.3 µmol/g. This compound also had an Inhibition in the assay on Rattus norvegicus [2] of 24.6%.
In general, inhibition in vivo refers to the change of the read-out against control, counted positive when it falls. As to `O=C1NC(=O)[C@@]2(CCOc3ccc(F)cc32)N1` [SORBINIL], in the assay with Rattus norvegicus [3], the inhibition in vivo at 15 mg/kg/day came out at 90.2%.
In the assay on Rattus norvegicus [1], `CN1C(=O)Nc2ccc(Cl)cc2C12NC(=O)NC2=O` (stereo not drawn) returned a polyol content of 6.7 µmol/g. Besides, the Inhibition in the assay on Rattus norvegicus [2] is 68%.
`CN1C(=O)Nc2ccccc2C12NC(=O)NC2=O` (stereo not drawn): the polyol content in the assay on Rattus norvegicus [1] came to 8.8 µmol/g. This compound also yielded an Inhibition in the assay on Rattus norvegicus [2] of 32.5%.
In the assay with Rattus norvegicus [1], `CN1C(=O)Nc2cc(Cl)ccc2C12NC(=O)NC2=O` (stereo not drawn) yielded a polyol content of 11.4 µmol/g. In addition, in the assay on Rattus norvegicus [2], the Inhibition is reported as 22.3%.
With `CN1C(=O)Nc2c([N+](=O)[O-])cc([N+](=O)[O-])cc2C12NC(=O)NC2=O` (stereo not drawn), the polyol content in the assay with Rattus norvegicus [1] is 10.1 µmol/g. In the assay on Rattus norvegicus [2], this compound returned an Inhibition of 14.1%.
In turn, `CN1C(=O)Nc2cccc(Cl)c2C12NC(=O)NC2=O` (stereo not drawn) gave a polyol content with Rattus norvegicus [1] of 11.9 µmol/g. Also, the Inhibition in the assay with Rattus norvegicus [2] is listed as 17.5%.
Consider `CN1C(=O)Nc2ccc(F)cc2C12NC(=O)NC2=O` (stereo not drawn), for which the polyol content with Rattus norvegicus [1] came to 6.7 µmol/g. Moreover, the Inhibition in the assay with Rattus norvegicus [2] is listed as 58.7%.
`CN1C(=O)Nc2ccc(Cl)cc2[C@@]12NC(=O)NC2=O`: the polyol content in the assay with Rattus norvegicus [4] worked out at 4.8 µmol/g; with Rattus norvegicus [1] it was 3.4 µmol/g; in the assay with Rattus norvegicus [5], 42.4 µmol/g; with Rattus norvegicus [6], 7.5 µmol/g; in the assay on Rattus norvegicus [8], 2.8 µmol/g; in the assay on Rattus norvegicus [9], 59.2 µmol/g. Moreover, in the assay on Rattus norvegicus [10], the polyol content turned out to be 58.9 µmol/g. In addition, the Inhibition in the assay on Rattus norvegicus [2] was 100%; in the assay with Rattus norvegicus [7] it was 23.4% and 0%.
With `CN1C(=O)Nc2c(cc(F)c(F)c2F)C12NC(=O)NC2=O` (stereo not drawn), the polyol content in the assay with Rattus norvegicus [1] is 9.5 µmol/g. The Inhibition with Rattus norvegicus [2] worked out at 29.9%.
On the same counts, the results for `CN1C(=O)N(C)C2(NC(=O)NC2=O)c2ccccc21` (stereo not drawn) are 9.2 µmol/g and 28.4%.

For the origin of these results see ChEMBL document CHEMBL1126066, “Biological activities and quantitative structure-activity relationships of spiro[imidazolidine-4,4'(1'H)-quinazoline]-2,2',5(3'H)-triones as aldose reductase inhibitors” (J Med Chem, 1992).
